Inhibition in vivo, zone of inhibition and Activity data for seven molecules are collected here from ChEMBL document CHEMBL1828509, “Synthesis, pharmacological evaluation and docking studies of coumarin derivatives” (2011).

Holding throughout (assay type): functional
Test [1] concerns Rattus norvegicus. Kind of test: Antiinflammatory activity in Wistar albino rat assessed as inhibition of carrageenan-induced paw edema at 20 mg/kg, po administered 30 mins before carrageenan challenge measured after 2 hrs by plethysmograph. In short, it runs like this:
(§1)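 Male Wistar albino rats (150–200 g), six per group, dosed orally with 20 mg/kg suspension; control got 0.1 ml of 1% gum acacia suspension orally. After 30 min, 0.1 ml of 1% carrageenan in normal saline injected sub-plantar into the right hind paw. Paw volume measured by plethysmograph at 0, 1, 2, 3 and 4 h; percent edema inhibition versus control at matching time.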
(In the carrageenan paw model, swelling and tenderness develop within hours.)

Test [2] relates to Bacillus subtilis. Kind of test: Antimicrobial activity against Bacillus subtilis MTCC 1789 at 10 ug/ml. The note with it: read-out: IZ.
A further test concerns Mus musculus. Kind of test: Analgesic activity in mouse assessed as inhibition of acetic acid-induced writhing administered 30 mins before acetic acid challenge measured after 30 mins relative to control. Details: concentration or dose not given beside the values. In short, it runs like this:
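Groups of six mice (20–30 g, both sexes, pregnant females excluded) dosed with test compound; 30 min later 0.25 ml/mouse of 0.5% acetic acid given i.p. Writhes counted over the next 30 min. Mean writhes per group ± SE; percent decrease versus untreated control mice.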
On the technique in general: An intraperitoneal irritant provokes the stretching counted in writhing tests.

For test [3], the system named is Aspergillus niger. The test is described as follows: Antifungal activity against Aspergillus niger MTCC 282 at 25 ug/ml. The settings on record: read-out: IZ.
For test [4], the system named is Escherichia coli. The test is described as follows: Antimicrobial activity against Escherichia coli MTCC 4315 at 50 ug/ml. The note with it: read-out: IZ.
For test [5], the system named is Rattus norvegicus. The test is described as follows: Antiinflammatory activity in Wistar albino rat assessed as inhibition of carrageenan-induced paw edema at 20 mg/kg, po administered 30 mins before carrageenan challenge measured after 4 hrs by plethysmograph. In short, it runs like this:
as §1

In test [6] the test system is Rattus norvegicus. Kind of test: Antiinflammatory activity in Wistar albino rat assessed as inhibition of carrageenan-induced paw edema at 20 mg/kg, po administered 30 mins before carrageenan challenge measured after 1 hr by plethysmograph. In short, it runs like this:
as §1

For test [7], the system named is Bacillus subtilis. Kind of test: Antimicrobial activity against Bacillus subtilis MTCC 1789 at 25 ug/ml. The settings on record: read-out: IZ.
Test [8] deals with Rattus norvegicus. The test is described as follows: Antiinflammatory activity in Wistar albino rat assessed as inhibition of carrageenan-induced paw edema at 20 mg/kg, po administered 30 mins before carrageenan challenge measured after 3 hrs by plethysmograph. Put shortly: as §1
The subject of test [9] is Bacillus subtilis. The test is described as follows: Antimicrobial activity against Bacillus subtilis MTCC 1789 at 50 ug/ml. The note with it: read-out: IZ.
Test [10] has as its system Escherichia coli. The test is described as follows: Antimicrobial activity against Escherichia coli MTCC 4315 at 10 ug/ml. The note with it: read-out: IZ.
Test [11] deals with Candida albicans. The test is described as follows: Antifungal activity against Candida albicans MTCC 183 at 10 ug/ml. The settings on record: read-out: IZ.
The test system of test [12] is Escherichia coli. The test is described as follows: Antimicrobial activity against Escherichia coli MTCC 4315 at 25 ug/ml. The settings on record: read-out: IZ.
The subject of test [13] is Aspergillus niger. The test is described as follows: Antifungal activity against Aspergillus niger MTCC 282 at 50 ug/ml. The settings on record: read-out: IZ.
Test [14] has as its system Candida albicans. The test is described as follows: Antifungal activity against Candida albicans MTCC 183 at 25 ug/ml. The note with it: read-out: IZ.
The test system of test [15] is Candida albicans. The test is described as follows: Antifungal activity against Candida albicans MTCC 183 at 50 ug/ml. The note with it: read-out: IZ.
Test [16] has as its system Aspergillus niger. Kind of test: Antifungal activity against Aspergillus niger MTCC 282 at 10 ug/ml. The note with it: read-out: IZ.

As to `Cc1cc(=O)oc2cc(OC(=O)CNc3ccccc3)ccc12`, the inhibition in vivo at 20 mg/kg in the test with Rattus norvegicus [1] turned out to be 29.4%; with Rattus norvegicus [5] it was 13.7%; in the test with Rattus norvegicus [6] it was 10.7%; in the test on Rattus norvegicus [8], 30.8%. The zone of inhibition at 10 µg/mL in the test on Bacillus subtilis [2] worked out at 10.4 mm. In addition, in the test on Mus musculus, the Activity is 24%. The zone of inhibition at 25 µg/mL with Aspergillus niger [3] amounted to 10.2 mm; with Bacillus subtilis [7], 11.8 mm. Besides, the zone of inhibition at 50 µg/mL is 10.4 mm in the test on Escherichia coli [4] and 12.6 mm with Bacillus subtilis [9].

As for `Cc1cc(=O)oc2cc(OC(=O)CNc3cccc([N+](=O)[O-])c3)ccc12`, the zone of inhibition at 10 µg/mL with Escherichia coli [10] amounted to 10.3 mm; in the test on Candida albicans [11] it was 10.5 mm. Besides, the inhibition in vivo at 20 mg/kg in the test on Rattus norvegicus [1] worked out at 30.7%; in the test on Rattus norvegicus [5], 32.2%; with Rattus norvegicus [6], 28.5%; in the test with Rattus norvegicus [8], 34%. The Activity in the test on Mus musculus is reported as 13%. The zone of inhibition at 25 µg/mL in the test with Aspergillus niger [3] came out at 10.5 mm; in the test with Escherichia coli [12] it was 11.3 mm; in the test with Bacillus subtilis [7], 11.2 mm. Also, the zone of inhibition at 50 µg/mL in the test on Escherichia coli [4] was 11.1 mm; in the test with Bacillus subtilis [9], 13.4 mm; in the test on Aspergillus niger [13], 11.4 mm.

On to `Cc1cc(=O)oc2cc(OC(=O)CNc3ccc([N+](=O)[O-])cc3)ccc12`, for which the zone of inhibition at 25 µg/mL in the test on Candida albicans [14] is 10.2 mm; in the test on Escherichia coli [12], 14.2 mm; in the test on Bacillus subtilis [7], 12.1 mm. The zone of inhibition at 10 µg/mL was 12.2 mm with Escherichia coli [10] and 10.2 mm in the test with Bacillus subtilis [2]. In addition, the inhibition in vivo at 20 mg/kg stood at 17.9% with Rattus norvegicus [1], 23.7% in the test on Rattus norvegicus [5], 12.5% with Rattus norvegicus [6] and 20.2% with Rattus norvegicus [8]. In addition, the zone of inhibition at 50 µg/mL with Candida albicans [15] stood at 11.4 mm; in the test with Escherichia coli [4], 16.9 mm; with Bacillus subtilis [9], 13.4 mm; in the test with Aspergillus niger [13] it was 10.2 mm. Moreover, the Activity in the test with Mus musculus is recorded as 28%.

As to `Cc1cc(=O)oc2cc(OC(=O)CNc3ccccc3Cl)ccc12`, the inhibition in vivo at 20 mg/kg was 11.5% in the test with Rattus norvegicus [1], 23.7% in the test on Rattus norvegicus [5], 21.4% with Rattus norvegicus [6] and 12.8% with Rattus norvegicus [8]. Besides, the zone of inhibition at 50 µg/mL in the test with Candida albicans [15] stood at 10.4 mm; in the test on Escherichia coli [4], 12.6 mm; in the test with Aspergillus niger [13] it was 12.4 mm. The Activity in the test on Mus musculus was 21%. The zone of inhibition at 25 µg/mL stood at 10.2 mm in the test on Aspergillus niger [3] and 10.8 mm with Escherichia coli [12].

With `Cc1cc(=O)oc2cc(OC(=O)CNc3ccc(Cl)cc3)ccc12`, the zone of inhibition at 25 µg/mL with Candida albicans [14] is 12.2 mm; with Aspergillus niger [3] it was 10.2 mm; in the test on Escherichia coli [12] it was 10.8 mm. Further, the inhibition in vivo at 20 mg/kg was determined as 23% in the test on Rattus norvegicus [1], 16.1% in the test on Rattus norvegicus [5], 10.7% in the test on Rattus norvegicus [6] and 15.9% in the test on Rattus norvegicus [8]. The zone of inhibition at 50 µg/mL in the test on Candida albicans [15] came out at 13.4 mm; with Escherichia coli [4], 12.6 mm; with Bacillus subtilis [9], 12.3 mm; in the test with Aspergillus niger [13], 12.1 mm. The Activity with Mus musculus is listed as 11%. In addition, in the test with Candida albicans [11], the zone of inhibition at 10 µg/mL was determined as 10.6 mm.

Turning to `COc1ccccc1NCC(=O)Oc1ccc2c(C)cc(=O)oc2c1`, the inhibition in vivo at 20 mg/kg with Rattus norvegicus [1] was determined as 15.3%; with Rattus norvegicus [5], 19.4%; with Rattus norvegicus [6], 10.7%; with Rattus norvegicus [8], 26.6%. For the same molecule, the zone of inhibition at 10 µg/mL in the test with Bacillus subtilis [2] came out at 10.2 mm; in the test with Aspergillus niger [16], 10.4 mm. Further, the zone of inhibition at 50 µg/mL is 12.4 mm in the test with Candida albicans [15], 10.2 mm in the test on Escherichia coli [4] and 12.4 mm in the test with Aspergillus niger [13]. For the same molecule, the Activity in the test on Mus musculus was 28%. In addition, in the test with Bacillus subtilis [7], the zone of inhibition at 25 µg/mL stood at 11.4 mm.

Consider `COc1ccc(NCC(=O)Oc2ccc3c(C)cc(=O)oc3c2)cc1`, for which the zone of inhibition at 25 µg/mL was found to be 12.4 mm in the test with Candida albicans [14], 13.2 mm with Aspergillus niger [3], 11.2 mm in the test with Escherichia coli [12] and 13.3 mm in the test with Bacillus subtilis [7]. Besides, the results for the zone of inhibition at 10 µg/mL in the test with Escherichia coli [10], in the test on Bacillus subtilis [2] and with Candida albicans [11] were 10.5 mm, 11.2 mm and 10.2 mm, respectively. Moreover, the inhibition in vivo at 20 mg/kg came to 33.3% in the test with Rattus norvegicus [1], 28.8% in the test on Rattus norvegicus [5], 30.3% in the test on Rattus norvegicus [6] and 37.2% in the test on Rattus norvegicus [8]. In addition, the zone of inhibition at 50 µg/mL was 13.2 mm in the test with Candida albicans [15], 14.4 mm with Bacillus subtilis [9] and 14.1 mm in the test with Aspergillus niger [13]. Moreover, the Activity in the test with Mus musculus is reported as 17%.

As usually defined, the inhibition in vivo is the share of the control response that was lost under treatment.
